Consider two compounds from ChEMBL document CHEMBL4011632, “Design, Synthesis, and Evaluation of Thiazolidine-2,4-dione Derivatives as a Novel Class of Glutaminase Inhibitors” (J Med Chem, 2017).

The test system of data set [1] is ASPC1. Kind of data set: Antitumor activity against human Aspc-1 cells xenografted in Balb/cAnN.Cg-Foxn1nu/CrlNarl nude mouse assessed as tumor growth inhibition at 50 mg/kg, ip once daily administered for 5 days followed by 2 days without dosing for 68 days relative to control. The data set is classed as functional. The conditions noted are these: read-out: TGI. In a few lines:
(§1)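 Male nude mice (7−8 weeks, 18−22 g) received 4.5 × 10^6 AsPC-1 cells sc in the right flank, in HBSS mixed 1:1 with Matrigel. Mice were randomized once mean tumor reached ~100 mm3 (day 1). Dosing was ip once daily, 5 days on/2 days off, with 2% DMSO/PBS as vehicle. Tumors were measured twice weekly, V = ab²/2. %TGI = [1 − ((Tt − T0)/(Ct − C0))] × 100 from median volumes; Student's t test.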

Data set [2] addresses T1, Glutaminase liver isoform, mitochondrial (Homo sapiens) (UniProt Q9UI32).
T1 sequence (whole entry): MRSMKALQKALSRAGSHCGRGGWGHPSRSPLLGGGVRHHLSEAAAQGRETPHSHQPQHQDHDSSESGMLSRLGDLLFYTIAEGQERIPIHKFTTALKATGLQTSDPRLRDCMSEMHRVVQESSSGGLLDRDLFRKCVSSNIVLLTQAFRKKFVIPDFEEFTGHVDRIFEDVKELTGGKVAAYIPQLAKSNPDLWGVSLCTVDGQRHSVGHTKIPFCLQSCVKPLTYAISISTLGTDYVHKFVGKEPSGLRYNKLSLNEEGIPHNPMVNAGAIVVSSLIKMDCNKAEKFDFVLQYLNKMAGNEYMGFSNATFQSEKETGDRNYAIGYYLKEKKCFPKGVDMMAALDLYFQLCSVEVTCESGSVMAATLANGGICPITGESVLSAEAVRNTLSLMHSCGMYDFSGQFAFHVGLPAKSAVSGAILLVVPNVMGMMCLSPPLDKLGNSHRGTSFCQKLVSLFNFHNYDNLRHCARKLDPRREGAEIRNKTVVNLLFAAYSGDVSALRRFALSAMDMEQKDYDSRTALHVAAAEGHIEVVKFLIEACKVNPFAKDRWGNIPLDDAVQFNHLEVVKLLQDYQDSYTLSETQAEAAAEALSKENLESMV
Kind of data set: Inhibition of human GLS2 in GLS1 deficient human Aspc-1 cells assessed as decrease in cellular glutamate production after 4 hrs by amplex red glutamic acid assay. In short, it runs like this:
(§2)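 GLS-knockout AsPC-1 cells made with GLS-KO ZFN mRNA, single-cell cloned, and grown in glutamine-free RPMI 1640 with 10% FBS. Cells seeded at 30 000/well and grown 24 h at 37 °C. Treated 4 h with 1% DMSO vehicle or 3.13−100 μM inhibitor, washed with PBS, and lysed in NP-40 buffer (4 °C, 20 min). Lysate glutamate measured by Amplex Red. Three independent experiments in duplicate.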

The test system of data set [3] is HCC1806. Kind of data set: Synergistic cytotoxicity against human HCC1806 cells assessed as reduction in cell viability at ED50 in presence of BPTES by MTS assay. The data set is classed as functional. In a few lines: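 HCC1806 breast carcinoma cells seeded at 3000 cells/well and co-treated with the inhibitor and BPTES; viability read by MTS. […] Three independent experiments.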
For orientation: Tetrazolium dyes change colour on reduction, which living cells bring about.

In data set [4] the target is T1, Glutaminase liver isoform, mitochondrial (Homo sapiens). Kind of data set: Inhibition of human GLS2 in GLS1 deficient human Aspc-1 cells assessed as decrease in cellular glutamate production at 3.13 to 100 uM after 4 hrs by amplex red glutamic acid assay. In short, it runs like this:
as §2

The test system of data set [5] is Mus musculus. Kind of data set: Toxicity in BALB/CAnN.Cg-Foxn1nu/CrlNarl mouse xenografted with human Aspc-1 cells assessed as overt toxicity at 25 to 50 mg/kg, ip once daily administered for 5 days followed by 2 days without dosing for 68 days. The data set is classed as organism-based, BALB/C. Particulars: in vivo. In general terms: Xenograft models place foreign cells or tissue in a host animal.

The nature of data set [6]: Volume of distribution at steady state in Sprague-Dawley rat at 2 mg/kg, iv by HPLC-MS analysis. Particulars: in vivo, read-out: Vdss. The data set is classed as ADME, organism-based. In a few lines:
(§3)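 Male rats (330−380 g, 9−10 weeks old), quarantined 1 week, jugular-vein cannula implanted 1 day before dosing; n = 3. Single iv dose in DMA/PEG400 (20%/80%, v/v). Blood (100 μL) was drawn via cannula at 0, 2, 5, 15, 30 min and 1, 2, 4, 6, 8, 24 h and kept on ice. Plasma was analysed by HPLC−MS/MS. Vss came from noncompartmental analysis.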

Data set [7] in a line: Total clearance in Sprague-Dawley rat at 2 mg/kg, iv by HPLC-MS analysis. Particulars: in vivo. The data set is classed as ADME, organism-based. In short, it runs like this:
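Male rats (330−380 g, 9−10 weeks old), jugular-vein cannulated 1 day before dosing, n = 3. Dosed iv in DMA/PEG400 (20%/80%, v/v) or po in 1% CMC/0.5% Tween-80. Plasma measured by LC-MS/MS; parameters from noncompartmental analysis.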

Data set [8] deals with ASPC1. Kind of data set: Antitumor activity against human Aspc-1 cells xenografted in Balb/cAnN.Cg-Foxn1nu/CrlNarl mouse assessed as tumor growth inhibition at 25 mg/kg, ip once daily administered for 5 days followed by 2 days without dosing for 68 days relative to control. The data set is classed as functional. Particulars: read-out: TGI. In short, it runs like this: as §1

The nature of data set [9]: AUC (0 to infinity) in Sprague-Dawley rat at 2 mg/kg, iv by HPLC-MS analysis. The data set is classed as ADME, organism-based. The arrangement: dose 2 mg/kg, route intravenous, time infinity. Particulars: in vivo. In short, it runs like this: (§4)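 Male rats (330−380 g, 9−10 weeks old), jugular-vein cannulated 1 day before dosing, n = 3. Dosed iv in DMA/PEG400 (20%/80%, v/v) or po in 1% CMC/0.5% Tween-80. Blood (100 μL) drawn at 0, 2 min, 5 min (iv only), 15 and 30 min, and 1, 2, 4, 6, 8 and 24 h. Plasma measured by LC-MS/MS; parameters from noncompartmental analysis.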

Data set [10] can be described thus: Terminal half life in Sprague-Dawley rat at 2 mg/kg, iv by HPLC-MS analysis. The data set is classed as ADME, organism-based. Particulars: in vivo, read-out: beta t1/2 (converted). In a few lines:
as §4

The test system of data set [11] is ASPC1. Kind of data set: Antitumor activity against human Aspc-1 cells xenografted in Balb/cAnN.Cg-Foxn1nu/CrlNarl mouse assessed as tumor growth inhibition at 50 mg/kg, ip once daily administered for 5 days followed by 2 days without dosing for 43 days relative to control. The data set is classed as functional. Particulars: read-out: TGI. In a few lines:
as §1

The nature of data set [12]: Total clearance in Sprague-Dawley rat at 0.1 mg/kg, iv by HPLC-MS analysis. The data set is classed as ADME, organism-based. The conditions noted are these: in vivo. In a few lines:
as §4

The test system of data set [13] is ASPC1. Kind of data set: Antitumor activity against human Aspc-1 cells xenografted in Balb/cAnN.Cg-Foxn1nu/CrlNarl mouse assessed as tumor growth inhibition at 25 mg/kg, ip once daily administered for 5 days followed by 2 days without dosing for 43 days relative to control. The data set is classed as functional. The conditions noted are these: read-out: TGI. In a few lines: as §1

Data set [14] in a line: Cmax in Sprague-Dawley rat at 1 mg/kg, po by HPLC-MS analysis. The data set is classed as ADME, organism-based. The arrangement: dose 1 mg/kg, route oral. The conditions noted are these: in vivo. In short, it runs like this:
as §4

Data set [15] in a line: Tmax in Sprague-Dawley rat at 1 mg/kg, po by HPLC-MS analysis. The data set is classed as ADME, organism-based. The conditions noted are these: in vivo. In a few lines:
as §4

Data set [16] is described as follows: Volume of distribution at steady state in Sprague-Dawley rat at 0.1 mg/kg, iv by HPLC-MS analysis. The data set is classed as ADME, organism-based. Particulars: in vivo, read-out: Vdss. In short, it runs like this: as §3
Data set [17] is described as follows: AUC (0 to infinity) in Sprague-Dawley rat at 1 mg/kg, po by HPLC-MS analysis. The data set is classed as ADME, organism-based. The arrangement: dose 1 mg/kg, route oral, time infinity. The conditions noted are these: in vivo. In short, it runs like this:
as §4

Data set [18] relates to Mus musculus. Kind of data set: Toxicity in BALB/CAnN.Cg-Foxn1nu/CrlNarl mouse xenografted with human Aspc-1 cells assessed as loss in body weight at 25 mg/kg, ip once daily administered for 5 days followed by 2 days without dosing for 43 days relative to control. The data set is classed as organism-based, BALB/C. Particulars: in vivo.

Molecules are shown by their SMILES. The source made the active and inactive calls. The rule behind the calls is not given here. Where only a bound is given, the exact number is not on record here.

As for `O=C1NC(=O)/C(=C/c2ccc(-c3ccc(-n4c(-c5cccs5)cc(/C=C5\SC(=O)NC5=O)c4-c4cccs4)cc3)cc2)S1`, the inhibition in vivo at 50 mg/kg in data set [1] worked out at 49%. The inhibition result in data set [2] was “Dose-dependent effect”. Also, the CI in data set [3] was 0.13 - 0.14. The inhibition entry in data set [4] was “Active”. Moreover, in [5], the Activity result was “Non-Toxic”. The Vd in [6] was found to be 0.1 L/kg. This compound also showed a clearance in [7] of 0.9 mL/min/kg. Moreover, the inhibition in vivo at 25 mg/kg in [8] stood at 2.3%. This compound showed an AUC(0-inf) in data set [9] of 43600 ng·h/mL. Moreover, the half-life in data set [10] is 5 h.

Consider `Cc1cc(/C=C2\SC(=O)NC2=O)c(C)n1-c1ccc(-c2ccc(/C=C3\SC(=O)NC3=O)cc2)cc1`, for which, in data set [11], the inhibition in vivo at 50 mg/kg was determined as 64%. The clearance in data set [12] worked out at 0.4 mL/min/kg. Moreover, the inhibition in vivo at 25 mg/kg in [13] came out at 60%. In addition, in [14], the Cmax is 16.6 ng/mL. Further, in data set [15], the Tmax stood at 4 h. Moreover, the Vd in data set [16] stood at 0.4 L/kg. In addition, the AUC(0-inf) in [17] stood at 222 ng·h/mL. Also, the Activity in [18] is listed as over 10%.

A word on the clearance: it is the volume of plasma or blood freed of the substance per unit of time. In general, AUC(0-inf) refers to the area under the concentration-time curve extrapolated to infinity. What is called Cmax is the highest concentration seen after dosing. In general, Tmax refers to the time at which the peak concentration occurs.
